Results as given in ChEMBL document CHEMBL1629657, “In vitro antimicrobial activity of a new cephalosporin, ceftaroline, and determination of quality control ranges for MIC testing” (2009).
In brackets after ≈: the same amount, converted by molar mass.

Experiments:
Format in all cases: functional
[1] = test system: Staphylococcus; assay: Antimicrobial activity against methicillin-resistant coagulase-negative Staphylococcus by broth microdilution method
Outline: (§1)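 Isolates of the stated resistance phenotype were tested by CLSI broth microdilution in unsupplemented cation-adjusted Mueller-Hinton broth. Ceftaroline was compared with ceftriaxone, levofloxacin and imipenem. Activity was expressed as MICs (MIC90 in μg/ml).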

[2] = fT>MIC Staphylococcus aureus infected mouse model for 1-log kill
[3] = test system: Morganella morganii; assay: Antimicrobial activity against Morganella morganii by broth microdilution method
Outline: (§2)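 Clinical isolates were tested by CLSI broth microdilution in unsupplemented cation-adjusted Mueller-Hinton broth. The read-out was the MIC, reported as MIC90 (μg/ml) per species or phenotypic group. Ceftriaxone, levofloxacin and imipenem were run in parallel as comparators.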

[4] = test system: Enterococcus faecalis; assay: Antimicrobial activity against Enterococcus faecalis by broth microdilution method; outline: as §2
[5] = test system: Staphylococcus aureus; assay: Antimicrobial activity against vancomycin-intermediate Staphylococcus aureus by broth microdilution method; outline: as §2
[6] = test system: Staphylococcus; assay: Antimicrobial activity against methicillin-susceptible coagulase-negative Staphylococcus by broth microdilution method; outline: as §2
[7] = test system: Enterococcus faecium; assay: Antimicrobial activity against vancomycin-susceptible Enterococcus faecium by broth microdilution method; outline: as §2
[8] = test system: Shigella sp.; assay: Antimicrobial activity against Shigella spp. by broth microdilution method; outline: as §2
[9] = test system: Pseudomonas aeruginosa; assay: Antimicrobial activity against multidrug resistant Pseudomonas aeruginosa by broth microdilution method; outline: as §1
[10] = test system: Streptococcus pneumoniae; assay: Antimicrobial activity against levofloxacin-resistant Streptococcus pneumoniae by broth microdilution method
Outline: (§3)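 CLSI broth microdilution in cation-adjusted Mueller-Hinton broth with 3% lysed horse blood, against streptococcal clinical isolates of the stated phenotype. Ceftaroline was compared with ceftriaxone, levofloxacin and imipenem. Activity was expressed as MICs (MIC90 in μg/ml).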

[11] = test system: Haemophilus influenzae; assay: Antimicrobial activity against beta-lactamase-negative Haemophilus influenzae by broth microdilution method
Outline: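 CLSI broth microdilution in Haemophilus test medium (cation-adjusted Mueller-Hinton base) against clinical H. influenzae isolates of the stated phenotype. Ceftaroline was compared with ceftriaxone, levofloxacin and imipenem. Activity was expressed as MICs (MIC90 in μg/ml).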

[12] = test system: Escherichia coli; assay: Antimicrobial activity against ESBL-positive Escherichia coli by broth microdilution method; outline: as §2
[13] = test system: Enterococcus faecium; assay: Antimicrobial activity against Enterococcus faecium by broth microdilution method; outline: as §2
[14] = test system: Burkholderia cepacia; assay: Antimicrobial activity against Burkholderia cepacia by broth microdilution method; outline: as §2
[15] = fT>MIC Streptococcus pneumoniae infected mouse model for 1-log kill
[16] = test system: Streptococcus pneumoniae; assay: Antimicrobial activity against penicillin-resistant Streptococcus pneumoniae by broth microdilution method; outline: as §3
[17] = test system: Listeria monocytogenes; assay: Antimicrobial activity against Listeria monocytogenes by broth microdilution method; outline: as §2
[18] = test system: Streptococcus pneumoniae; assay: Antimicrobial activity against penicillin-intermediate Streptococcus pneumoniae by broth microdilution method; outline: as §3
[19] = test system: Streptococcus agalactiae; assay: Antimicrobial activity against Streptococcus agalactiae by broth microdilution method
Outline: (§4)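 Streptococcal isolates were tested by CLSI broth microdilution in cation-adjusted Mueller-Hinton broth supplemented with 3% lysed horse blood. The read-out was the MIC, with MIC90 (μg/ml) reported per group. Ceftriaxone, levofloxacin and imipenem served as comparators.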

[20] = test system: Proteus vulgaris; assay: Antimicrobial activity against Proteus vulgaris by broth microdilution method; outline: as §2
[21] = test system: Stenotrophomonas maltophilia; assay: Antimicrobial activity against Stenotrophomonas maltophilia by broth microdilution method; outline: as §2
[22] = test system: Salmonella sp.; assay: Antimicrobial activity against Salmonella spp. by broth microdilution method; outline: as §2
[23] = test system: Pseudomonas aeruginosa; assay: Antimicrobial activity against Pseudomonas aeruginosa by broth microdilution method; outline: as §2
[24] = test system: Streptococcus pneumoniae; assay: Antimicrobial activity against penicillin-susceptible Streptococcus pneumoniae by broth microdilution method; outline: as §4

Structure (SMILES): CCO/N=C(\C(=O)N[C@@H]1C(=O)N2C(C(=O)[O-])=C(Sc3nc(-c4cc[n+](C)cc4)cs3)CS[C@H]12)c1nsc(NP(=O)(O)O)n1 [CEFTAROLINE FOSAMIL]
- MIC50 [1]: 0.25 µg/mL (≈ 0.365 µM)
- MIC90 [1]: 0.5 µg/mL (≈ 0.73 µM)
- fT>MIC [2]: 33%
- MIC50 [3]: > 32 µg/mL
- MIC90 [3]: > 32 µg/mL
- MIC50 [4]: 2 µg/mL (≈ 2.92 µM)
- MIC90 [4]: 4 µg/mL (≈ 5.84 µM)
- MIC50 [5]: 1 µg/mL (≈ 1.46 µM)
- MIC90 [5]: 1 µg/mL (≈ 1.46 µM)
- MIC50 [6]: 0.06 µg/mL (≈ 0.0876 µM)
- MIC90 [6]: 0.25 µg/mL (≈ 0.365 µM)
- MIC50 [7]: 1 µg/mL (≈ 1.46 µM)
- MIC90 [7]: 16 µg/mL (≈ 23.4 µM)
- MIC50 [8]: 0.03 µg/mL (≈ 0.0438 µM)
- MIC90 [8]: 0.12 µg/mL (≈ 0.175 µM)
- MIC50 [9]: 16 µg/mL (≈ 23.4 µM)
- MIC50 [10]: 0.03 µg/mL (≈ 0.0438 µM)
- MIC90 [10]: 0.25 µg/mL (≈ 0.365 µM)
- MIC [11]: 0.015 µg/mL (≈ 0.0219 µM)
- MIC50 [11]: 0.015 µg/mL (≈ 0.0219 µM)
- MIC90 [11]: 0.015 µg/mL (≈ 0.0219 µM)
- MIC50 [12]: > 32 µg/mL
- MIC90 [12]: > 32 µg/mL
- MIC50 [13]: 32 µg/mL (≈ 46.7 µM)
- MIC90 [13]: > 32 µg/mL
- MIC50 [14]: > 32 µg/mL
- MIC90 [14]: > 32 µg/mL
- fT>MIC [15]: 43%
- MIC50 [16]: 0.25 µg/mL (≈ 0.365 µM)
- MIC90 [16]: 0.5 µg/mL (≈ 0.73 µM)
- MIC50 [17]: 4 µg/mL (≈ 5.84 µM)
- MIC90 [17]: 4 µg/mL (≈ 5.84 µM)
- MIC50 [18]: 0.03 µg/mL (≈ 0.0438 µM)
- MIC90 [18]: 0.06 µg/mL (≈ 0.0876 µM)
- MIC [19]: 0.015 µg/mL (≈ 0.0219 µM)
- MIC50 [19]: 0.015 µg/mL (≈ 0.0219 µM)
- MIC90 [19]: 0.015 µg/mL (≈ 0.0219 µM)
- MIC50 [20]: 16 µg/mL (≈ 23.4 µM)
- MIC90 [20]: > 32 µg/mL
- MIC50 [21]: > 32 µg/mL
- MIC90 [21]: > 32 µg/mL
- MIC50 [22]: 0.12 µg/mL (≈ 0.175 µM)
- MIC90 [22]: > 32 µg/mL
- MIC50 [23]: 16 µg/mL (≈ 23.4 µM)
- MIC90 [23]: > 32 µg/mL
- MIC [24]: 0.015 µg/mL (≈ 0.0219 µM)
- MIC50 [24]: 0.015 µg/mL (≈ 0.0219 µM)
- MIC90 [24]: 0.015 µg/mL (≈ 0.0219 µM)
